Shown are actives, neighbours in structure and some others; about 4.9% of the full set was active somewhere.
NF-kB expr up: raises NF-kB expression in human neuronal cells; NF-kB reporter expression; active compounds read high; fold change at 12.5 µM; hit rate 1.6% among 190,000; in the data active means fold change above about 3.3
STAT1 act: STAT1 signaling activation | NIH 3T3 STAT1-luciferase reporter, IFN-gamma, luminescence; 100% = IFN-gamma alone, no compound | activation (% of control), % at 5.5 µM | hit rate 2.6% among 200,000 | AID 932;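 active means activation above the screen-wide mean activation plus 3 SD, cut at about 130% in these data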
STAT3 act: increases IL-6 driven STAT3 reporter signal; activation (% of control), % at 5.6 µM; U3A cells, IL-6 STAT3-luciferase reporter, luminescence; 100% = signal with IL-6 EC80 alone; hit rate 0.91% among 190,000; AID 871;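 active means activation above the screen-wide mean of compound activation plus 3 SD, cut at about 130% in these data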
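Test system: human U3A cells carrying STAT3-luciferase construct; control set: IL-6-only wells as 100% reference; timing: compound pre-incubation 1 h before IL-6, then 6 h stimulation at 37 °C; also added: IL-6 stimulus at 33 ng/mL final; evaluation: % activation versus median of IL-6-stimulated wells; detection: reporter luminescence signal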
STAT3 blocker: reduces IL-6 driven STAT3 reporter signal. U3A cells, IL-6 STAT3-luciferase reporter, luminescence; host cell line lacks STAT1. inhibition, % at 5.5 µM. hit rate 0.89% among 190,000. AID 862;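 active means inhibition above the mean inhibition across all screened compounds plus 3 SD, cut at about 44% in these data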
APP 5'UTR act: activates APP 5'UTR luciferase reporter; activation, % at 2 µM; SH-SY5Y APP 5'UTR luciferase reporter, luminescence; zero percent = DMSO vehicle wells; hit rate 1% among 190,000;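 active means activation above a set limit, based on mean plus 3 SD of controls, cut at about 140% in these data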
STAT1 blocker: reduces IFN-gamma driven STAT1 reporter signal; inhibition, % at 5.5 µM; hit rate 0.35% among 200,000; NIH 3T3 STAT1-luciferase reporter, luminescence;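 active means inhibition above a set limit, the mean inhibition across all tested compounds plus 3 SD, cut at about 34% in these data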
Of the large screens only hits and unclear results are named; the others gave an inactive call.

CCCNc1nc2c(c(=O)n(C)c(=O)n2C)n1CCc1ccccc1	none
c1cc(-c2noc(CC3CCCCC3)n2)ccn1	none
O=C(Nc1ccccc1)OCCCc1ccccc1	STAT1 act 139.8
O=C(NCc1ccc(F)cc1)C(C(=O)NCc1ccc(F)cc1)c1ncc(C(F)(F)F)cc1Cl	none
Cc1ccc(/C(N)=N/OC(=O)CSc2ccccc2)cc1	STAT1 act 130, APP 5'UTR act 180
CC(/C=N/NC(=O)c1ccco1)=C\c1ccccc1	NF-kB expr up 5.9, APP 5'UTR act 161
Cc1cccc(/C(N)=N/OC(=O)c2cccnc2)c1	STAT1 act 133, APP 5'UTR act 149
C=CCNC(=S)NC(=O)c1oc2ccccc2c1C	STAT1 act 134
c1ccc(-c2nnc(-c3ccccn3)nc2NC2CCCCC2)cc1	none
C=CCN=c1scc(-c2ccc(F)cc2)n1/N=C/c1ccccn1	NF-kB expr up 3.33
Cc1nnc(SCC(=O)N(C)c2ccccc2)n1Cc1ccccc1	none
CCOc1ccc(N=C(/C(C(=O)C(=O)N2CCOCC2)=C(\O)c2ccccc2)c2ccccc2)cc1	STAT1 act 139
O=C(CSc1nnc2ccccn12)Nc1ccc2c(c1)OCCO2	STAT1 act 139.1
CC(C)(C)NC(=O)C1CCCN(S(=O)(=O)c2cccc3cccnc23)C1 (stereo not given)	none (no result: APP 5'UTR act)
O=C(NC(=S)Nc1nc2ccccc2s1)c1cccs1	STAT1 act 133, STAT3 act 151, APP 5'UTR act 145
Cc1cccc(C(=O)N/N=C/c2ccc3c(c2)OCO3)n1	none
CCc1cc2cc(C(=O)Nc3ccccc3F)sc2s1	STAT1 act 146, APP 5'UTR act 163
O=c1[nH][nH]c(-c2ccccc2)c1C=Nc1ccc(OC(F)(F)F)cc1	none
CCSc1ccc(-c2cccc([N+](=O)[O-])c2)nn1	STAT1 act 137.3
COc1ccc(NC(=O)COC(=O)CCNS(=O)(=O)c2ccccc2)cc1OC	none
Cc1cc2[nH]c3c(c[n+](C)c4ccccc34)c2cc1C	STAT1 act 221, STAT3 act 151
O=C(Nc1nc2cc3c(cc2s1)OCO3)C1=COCCO1	STAT3 blocker 85.8, STAT1 blocker 49.0
CCOc1ccc(-n2c(SCc3ccc([N+](=O)[O-])cc3)nnc2-c2ccccc2)cc1	none
Cc1ccc(C(=O)Nc2ccc(F)cc2)o1	none
CCOC(=O)c1ccc2nc(NC(=O)C(C)C)sc2c1	NF-kB expr up 4.2, STAT1 act 145
C#CC(=O)N(c1ccc(OC)cc1OC)C(C(=O)NC1CCCC1)c1cccs1 (stereo not given)	STAT3 blocker 83.5, STAT1 blocker 87.6
FC(F)Oc1ccccc1/C=N/n1cnc2ccccc21	STAT1 act 134
O=C(CCS(=O)(=O)c1ccccc1)Nc1nc(-c2cccs2)cs1	none
COc1cccc(N2CCN(c3ncnc4c3[nH]c3ccc(F)cc34)CC2C)c1 (stereo not given)	STAT3 blocker 75, STAT1 blocker 68
COc1ccc(/C=C2\SC(=O)N(CCNC(=O)Cn3cnnn3)C2=O)cc1	NF-kB expr up 3.71, STAT1 act 137.5
c1csc(CSc2nc3ccccc3s2)c1	STAT1 act 145
COc1cc(CNCCc2c[nH]c3ccccc23)ccc1OCc1ccc(F)cc1	none
O=C(Nc1nnc(-c2ccncc2)s1)C1CCCO1 (stereo not given)	none
CN1CCN(CC(=O)N(C)c2nc(-c3ccccc3)cs2)CC1	STAT1 act 134
O=C(/C=C/Nc1ccc(Br)cc1F)c1ccccc1	STAT3 blocker 90, APP 5'UTR act 140, STAT1 blocker 47
N/C(=N\OC(=O)c1cc(Cl)ccc1Cl)c1ccncc1	STAT1 act 141
O=C(N/N=C/c1cc2c(cc1Br)OCO2)c1c[nH]c2ccccc12	STAT1 act 143
CCOC(=O)Nc1nc2ccccc2s1	NF-kB expr up 3.47
COCCN(C(=O)CNC(=O)c1ccco1)C(C(=O)NC1CCCCC1)c1cccs1 (stereo not given)	none
O=c1c2cc(NC(=S)NCc3ccccn3)ccc2nc2n1CCCCC2	none
CCC(C)CCCCNC1=NCCS1 (stereo not given)	none
O=c1[nH]c2cc3ccccc3cc2nc1C(F)(F)F	none
Cc1occc1C(=O)Nc1ccccc1NC(=O)c1ccoc1C	none (no result: NF-kB expr up)
COCCN(C(=S)Nc1ccc(C)cc1C)C(C)c1ccco1 (stereo not given)	none
CCOc1ccc(NC(=S)N2CCC(N(C)CCN3CCOCC3)CC2)cc1	none
COc1ccccc1-c1csc(NC(=O)c2ccc(N3C(=O)CCC3=O)cc2)n1	none
Oc1oc(-c2ccccc2)nc1/C=N/c1nccs1	none
CCCn1nnc(NC(=O)c2ccc(Cl)cc2Cl)n1	STAT1 act 130.9
O=C(CNC(=O)c1ccccc1C(=O)O)c1ccccc1	STAT1 act 130
O=C(COC(=O)c1cccc(C(=O)OCC(=O)NCc2ccc(F)cc2)n1)NCc1ccc(F)cc1	none
O=C1C2C3C=CC(CC3)C2C(=O)N1/N=C/c1c[nH]c2ccccc12 (stereo not given)	STAT1 act 136.6
Cn1cc([N+](=O)[O-])c(C(=O)Nc2ccc(-c3nc4ccccc4[nH]3)cc2)n1	NF-kB expr up 9.5
O=C1C=C(Nc2ccccc2)C(=O)c2ccccc21	NF-kB expr up 8.2, STAT1 act 132, APP 5'UTR act 140
C#Cc1ccc(CN2CCN(Cc3ccsc3)C(CCO)C2)cc1 (stereo not given)	none
O=C(NCCCn1ccnc1)c1ccc(S(=O)(=O)N2CCOCC2)cc1	NF-kB expr up 3.97
COc1cnn(-c2ccc(C)cc2)c(=O)c1Cl	STAT1 act 141.2
COc1ccc(/C(N)=N/OC(=O)CSc2ccccc2)cc1	NF-kB expr up 5.3
N#Cc1cc([N+](=O)[O-])ccc1NC(=O)COC(=O)C12CC3CC(CC(C3)C1)C2	none (no result: NF-kB expr up)
CCOC(=O)C(C)On1c(-c2ccc(Cl)cc2)nc2ccc([N+](=O)[O-])cc21 (stereo not given)	NF-kB expr up 5.8, STAT1 act 133
CSc1nc2ccc(NC(=O)c3ccc(=O)n(C)n3)cc2s1	none
CCOc1cc(C2NN=C(c3ccccc3)S2)ccc1OCc1ccccc1Cl (stereo not given)	NF-kB expr up 3.7, STAT1 act 136
CCCCOC(=O)Nc1nc2ccc(OC)cc2s1	none
O=C(Nc1ccc(Cl)c([N+](=O)[O-])c1)c1ccc2c(c1)OCCO2	NF-kB expr up 3.7, STAT1 act 139, APP 5'UTR act 168
CCCCCCOc1ccc(OC(=O)c2ccncc2)cc1	NF-kB expr up 9.9
NCCCC[C@@H]1NC(=O)[C@H](CCC(=O)O)NC(=O)c2cc([N+](=O)[O-])cc(I)c2OCC[C@@H](C(N)=O)NC1=O	none
Cc1cccc(C(=O)O/N=C(\N)c2cccc([N+](=O)[O-])c2)c1	STAT1 act 130
COC(=O)c1ccc(N=NN2CCCCCC2)cc1	NF-kB expr up 4.1, STAT1 act 137
CCc1nnc(NC(=O)CSc2nc3c(cc2C#N)CCCC3)s1	APP 5'UTR act 199
COc1cccc(OC)c1C(=O)Nc1ccc2c(c1)OCCO2	none
O=C(Nc1ccc(Cl)cc1)Nc1nc(-c2ccccc2)cs1	none

Screening data from PubChem.
